Measured values as given in ChEMBL document CHEMBL3997828, “Investigation of orexin-2 selective receptor antagonists: Structural modifications resulting in dual orexin receptor antagonists” (Bioorg Med Chem Lett, 2017).
Values after ≈ are worked out from the molar mass of the structure shown. Active and inactive are the calls of the source. The calls are words filed in the database; no cut-off is given here.

How the values were obtained:
[1] = species on record: Homo sapiens; experiment: Selectivity ratio of IC50 for human OX1R expressed in CHOK1 cells to IC50 for human OX2R expressed in CHOK1 cells by FLIPR assay; type: cell-based
[2] = biological target: T1, Orexin/Hypocretin receptor type 1 (Homo sapiens, UniProt O43613); experiment: Displacement of [3H](S)-N-(biphenyl-2-yl)-1-(2-(1-methyl-1H-benzo[d]imidazol-2-ylthio)acetyl)pyrrolidine-2-carboxamide from human OX1R expressed in CHOK1 cell membranes
T1 sequence (O43613 whole entry): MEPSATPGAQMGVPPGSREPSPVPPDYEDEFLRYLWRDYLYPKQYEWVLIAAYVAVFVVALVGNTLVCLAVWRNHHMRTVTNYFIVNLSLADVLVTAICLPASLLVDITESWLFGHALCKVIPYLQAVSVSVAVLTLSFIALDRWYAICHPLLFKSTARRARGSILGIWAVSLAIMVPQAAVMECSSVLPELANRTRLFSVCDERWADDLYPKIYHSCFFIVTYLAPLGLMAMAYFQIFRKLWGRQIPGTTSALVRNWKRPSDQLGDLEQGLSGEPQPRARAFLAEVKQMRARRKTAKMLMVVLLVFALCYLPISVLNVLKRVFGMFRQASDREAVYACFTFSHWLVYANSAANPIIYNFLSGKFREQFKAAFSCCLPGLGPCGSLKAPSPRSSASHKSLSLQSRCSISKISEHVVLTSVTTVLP
Summary of the method: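 Radioligand competition binding used membranes from CHO-K1 cells overexpressing human OX1R or OX2R. The selectivity ratio is OX1R Ki divided by OX2R Ki.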

[3] = biological target: T1, Orexin/Hypocretin receptor type 1; experiment: Antagonist activity at human OX1R expressed in CHOK1 cells assessed as reduction in orexin A-induced calcium flux preincubated followed by orexin A addition by FLIPR assays; type: functional, cell-based
[4] = biological target: T2, Orexin receptor type 2 (Homo sapiens, UniProt O43614); experiment: Displacement of [3H](S)-N-(2-(1H-pyrrol-1-yl)phenyl)-1-(2-(1-methyl-1H-benzo[d]imidazol-2-ylthio)acetyl)pyrrolidine-2-carboxamide from human OX2R expressed in CHOK1 cell membranes
T2 sequence (O43614 whole entry): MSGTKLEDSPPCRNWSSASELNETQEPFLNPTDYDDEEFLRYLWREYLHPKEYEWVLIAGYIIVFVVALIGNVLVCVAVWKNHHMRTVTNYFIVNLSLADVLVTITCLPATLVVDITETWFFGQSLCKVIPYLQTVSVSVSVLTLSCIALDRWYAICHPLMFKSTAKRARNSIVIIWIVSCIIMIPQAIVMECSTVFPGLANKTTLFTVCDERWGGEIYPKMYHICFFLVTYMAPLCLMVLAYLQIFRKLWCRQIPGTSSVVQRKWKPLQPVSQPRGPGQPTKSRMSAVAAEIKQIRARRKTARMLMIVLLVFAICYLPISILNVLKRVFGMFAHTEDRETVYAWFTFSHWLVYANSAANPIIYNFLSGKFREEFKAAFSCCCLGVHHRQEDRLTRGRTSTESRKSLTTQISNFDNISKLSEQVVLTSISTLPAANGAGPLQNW
Summary of the method: (§1)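 Radioligand competition binding used membranes from CHO-K1 cells overexpressing human OX1R or OX2R. […] The selectivity ratio is OX1R Ki divided by OX2R Ki.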

[5] = biological target: T2, Orexin receptor type 2; experiment: Antagonist activity at human OX2R expressed in CHOK1 cells assessed as reduction in orexin A-induced calcium flux preincubated followed by orexin A addition by FLIPR assays; type: functional, cell-based
[6] = species on record: Homo sapiens; experiment: Selectivity ratio of Ki for human OX1R expressed in CHOK1 cell membranes to Ki for human OX2R expressed in CHOK1 cell membranes; type: cell-based; summary of the method: as §1
[7] = Time-dependent inhibition of CYP450 (unknown origin); type: ADME; conditions: human
[8] = biological target: T3, Nuclear receptor subfamily 1 group I member 2 (Homo sapiens, UniProt O75469); experiment: Inhibition of PXR (unknown origin); type: ADME
T3 sequence (O75469 whole entry): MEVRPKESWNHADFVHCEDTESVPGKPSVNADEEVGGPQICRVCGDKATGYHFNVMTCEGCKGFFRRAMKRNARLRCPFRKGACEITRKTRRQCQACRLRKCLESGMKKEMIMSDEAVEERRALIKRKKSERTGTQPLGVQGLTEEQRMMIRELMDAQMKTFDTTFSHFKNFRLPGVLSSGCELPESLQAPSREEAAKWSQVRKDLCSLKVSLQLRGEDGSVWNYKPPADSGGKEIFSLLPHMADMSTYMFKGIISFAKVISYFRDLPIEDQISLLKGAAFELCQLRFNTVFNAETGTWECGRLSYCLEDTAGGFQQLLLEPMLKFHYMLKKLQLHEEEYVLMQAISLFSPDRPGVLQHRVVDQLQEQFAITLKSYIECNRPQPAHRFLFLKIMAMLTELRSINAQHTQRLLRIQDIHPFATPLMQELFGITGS

[9] = test system: Mus musculus; experiment: Sleep promoting activity in mouse assessed as attenuation of active wake at 30 mg/kg, po administered in late active phase for 5 consecutive days measured up to 1.5 hrs post dose by electroencephalogram/electromyogram analysis
[10] = test system: Rattus norvegicus; experiment: Sleep promoting activity in rat assessed as increase in REM sleep at 0.5 to 3 mg/kg, po administered in mid active phase for 3 consecutive days by electroencephalogram/electromyogram analysis; type: functional, organism-based
Summary of the method: (§2)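 Rats carried implanted radio-telemetry devices for EEG/EMG polysomnography. Oral doses were 0.5 (n=16), 1 (n=14) or 3 mg/kg (n=12) versus vehicle (20% vitamin E TPGS). Dosing was at ZT18:00 (6 h after lights off) on 3 consecutive days in a balanced cross-over. Active wake, NREM and REM time was scored in 30-min bins, and all treatment days were averaged over 24 h.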

[11] = test system: Rattus norvegicus; experiment: Sleep promoting activity in po dosed rat assessed as attenuation of active wake administered in mid active phase for 3 consecutive days measured up to 2 hrs post dose by electroencephalogram/electromyogram analysis; type: functional, organism-based; summary of the method: as §2
[12] = test system: Mus musculus; experiment: Sleep promoting activity in mouse assessed as increase in REM sleep at 30 mg/kg, po administered in late active phase for 5 consecutive days by electroencephalogram/electromyogram analysis
[13] = test system: OX2R knockout mouse (Mus musculus); experiment: Sleep promoting activity in OX2R knockout mouse assessed as increase in NREM sleep at 30 mg/kg, po administered in late active phase for 5 consecutive days by electroencephalogram/electromyogram analysis
[14] = Solubility of the compound in pH 1.8 SGF at 0.1 mg/ml after 15 mins by reverse-phase chromatography; type: physicochemical; conditions: simulated gastric fluid (SGF)
Summary of the method: (§3)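 Compound at […] was stirred at 80 rpm in SGF (0.01 N HCl, 0.9 wt.% NaCl, pH 1.8) or FASSIF (3 mM sodium taurocholate, 0.75 mM lecithin, 100 mM NaCl, NaOH/NaH₂PO₄, pH 6.5). It was then centrifuged at 14k rpm for 15 min.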

[15] = test system: Mus musculus; experiment: Sleep promoting activity in mouse assessed as increase in NREM sleep at 30 mg/kg, po administered in late active phase for 5 consecutive days by electroencephalogram/electromyogram analysis
[16] = test system: Rattus norvegicus; experiment: Sleep promoting activity in rat assessed as increase in NREM sleep at 0.5 to 3 mg/kg, po administered in mid active phase for 3 consecutive days by electroencephalogram/electromyogram analysis; type: functional, organism-based; summary of the method: as §2
[17] = Solubility of the compound in pH 6.5 FASSIF at 0.1 mg/ml after 15 mins by reverse-phase chromatography; type: physicochemical; conditions: fasted state simulated intestinal fluid (FaSSIF); summary of the method: as §3
[18] = test system: OX2R knockout mouse (Mus musculus); experiment: Sleep promoting activity in OX2R knockout mouse assessed as attenuation of active wake at 30 mg/kg, po administered in late active phase for 5 consecutive days by electroencephalogram/electromyogram analysis

| SMILES | Ki [2] [nM] | Ki [4] [nM] | Ratio IC50 [1] | IC50 [3] [nM] | Ratio Ki [6] | further results |
| --- | --- | --- | --- | --- | --- | --- |
| COC(=O)c1cccnc1O[C@@H]1CC[C@@H](C)N(C(=O)c2ccccc2-n2nccn2)C1 | 66 | 2.5 | 9 | 309 | 26 | IC50 [5]: 35 nM |
| COc1ccc(C(=O)N2C[C@H](Oc3nccc(C#N)c3C)CC[C@H]2C)c(C2CC2)n1 |  |  |  |  |  | TDI [7]: Active |
| Cc1c(C#N)ccnc1O[C@@H]1CC[C@@H](C)N(C(=O)c2ccccc2-n2ncnn2)C1 |  |  | 596 | 4590 | 358 |  |
| CCOc1ccccc1C(=O)N1C[C@H](Oc2nccc(C#N)c2C)CC[C@H]1C |  |  | 350 | 2100 | 849 | inhibition (INH) [8]: Active |
| COc1ccc(C(=O)N2C[C@H](Oc3nccc(C#N)c3C)CC[C@H]2C)c(SC)n1 |  |  | > 455 | > 10000 | 1260 | TDI [7]: Active |
| COc1ccc(C(=O)N2C[C@H](Oc3nccc(C#N)c3C)CC[C@H]2C)c(-n2nccn2)c1 |  |  |  |  |  | inhibition (INH) [8]: Active |
| Cc1c(C#N)ccnc1O[C@@H]1CC[C@@H](C)N(C(=O)c2ccccc2C2CC2)C1 |  |  | 193 | 1740 | 741 |  |
| COc1ccc(C(=O)N2C[C@H](Oc3nccc(C#N)c3C)CC[C@H]2C)c(-n2nccn2)n1 |  |  | 282 | 5930 | 1190 | inhibition (INH) [8]: Active |
| C[C@@H]1CC[C@@H](Oc2cc(C#N)ccn2)CN1C(=O)c1ccccc1-n1nccn1 |  |  | 295 to 356 | 3200 to 3830 | 518 | Activity [9]: Active; Activity [10]: Active; Activity [11]: Dose-dependent effect; Activity [12]: Active; Activity [13]: inactive; solubility at 0.25 h [14]: 13.7 µg/mL (≈ 35.3 µM); Activity [15]: Active; Activity [16]: Active; solubility at 0.25 h [17]: 13.5 µg/mL (≈ 34.8 µM); IC50 [5]: 9 to 13 nM; Activity [18]: inactive |
| Cc1c(C#N)ccnc1O[C@@H]1CC[C@@H](C)N(C(=O)c2ccccc2-n2nccn2)C1 |  |  | 125 | 996 | 285 |  |
| C[C@@H]1CC[C@@H](Nc2cc(C#N)ccn2)CN1C(=O)c1ccccc1-n1nccn1 | 287 | 0.9 | 60 | 1740 | 319 |  |
| COC(=O)c1ccnc(O[C@@H]2CC[C@@H](C)N(C(=O)c3ccccc3-n3nccn3)C2)c1 |  |  | 82 |  | 80 |  |
| Cc1c(C#N)ccnc1O[C@@H]1CC[C@@H](C)N(C(=O)c2ccccc2C(F)(F)F)C1 |  |  | 236 | 4960 | 373 |  |
| COC(=O)c1c(C#N)ccnc1O[C@@H]1CC[C@@H](C)N(C(=O)c2ccccc2-n2nccn2)C1 |  | 0.5 | 39 |  | 112 |  |
| C[C@@H]1CC[C@@H](Oc2nccc3c2C(=O)OC3(C)C)CN1C(=O)c1ccccc1-n1nccn1 | 834 | 2.2 | 414 |  | 379 |  |
| Cc1c(C#N)ccnc1O[C@@H]1CC[C@@H](C)N(C(=O)c2ccc(Br)nc2-n2nccn2)C1 |  |  | > 345 | > 10000 | 326 |  |
| C[C@@H]1CC[C@@H](Oc2cc(C#N)ccn2)CN1C(=O)c1ccccc1-c1ncccn1 | 569 |  | 175 |  | 438 | solubility at 0.25 h [14]: 680 µg/mL (≈ 1700 µM); solubility at 0.25 h [17]: 660 µg/mL (≈ 1650 µM) |
| Cc1c(C#N)ccnc1O[C@@H]1CC[C@@H](C)N(C(=O)c2cccnc2-c2ccccc2)C1 |  |  | 180 | 4670 | 434 |  |
| Cc1c(C#N)ccnc1O[C@@H]1CC[C@@H](C)N(C(=O)c2ccccc2N2CCCC2)C1 |  |  | 107 | 3100 | 232 | TDI [7]: Active |

The next lines start with results.

| Ki [2] [nM] | Ki [4] [nM] | SMILES | Ratio IC50 [1] | IC50 [3] [nM] | Ratio Ki [6] | further results |
| --- | --- | --- | --- | --- | --- | --- |
| 10 | 0.7 | CC(=O)Nc1cc(C(=O)N2C[C@H](Oc3nccc(C#N)c3C)CC[C@H]2C)c(-c2ccccc2)cn1 | 2 | 71 | 14 | IC50 [5]: 38 nM |
| 6.3 | 0.8 | COC(=O)c1cccnc1S[C@@H]1CC[C@@H](C)N(C(=O)c2ccccc2-n2nccn2)C1 | 2 |  | 8 |  |
| 12 | 0.6 | CC(=O)Nc1ccc(-c2ccccc2)c(C(=O)N2C[C@H](Oc3nccc(C#N)c3C)CC[C@H]2C)n1 | 2 | 74 | 20 | IC50 [5]: 38 nM |
| 324 | 1.7 | C[C@@H]1CC[C@@H](Sc2cc(C#N)ccn2)CN1C(=O)c1ccccc1-n1nccn1 | 109 |  | 191 | IC50 [5]: 13 nM |
| 12 | 0.4 | COC(=O)c1cccnc1N[C@@H]1CC[C@@H](C)N(C(=O)c2ccccc2-n2nccn2)C1 | 2 | 69 | 30 |  |
